In ChEMBL document CHEMBL3232844, “Synthesis and structure activity relationships of schweinfurthin indoles” (2014):

Experiments:
Assay type in all cases: functional
[1] = tested on: BT-549; assay: Cytotoxicity against human BT549 cells
Outline: (§1)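 Tested in a 60-cell-line human tumor panel screen; the read-out is growth inhibition, reported as GI50 for each cell line.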

[2] = tested on: NCI-H23; assay: Cytotoxicity against human NCI-H23 cells; outline: as §1
[3] = tested on: NCI-H226; assay: Cytotoxicity against human NCI-H226 cells; outline: as §1
[4] = tested on: PC-3; assay: Cytotoxicity against human PC3 cells; outline: as §1
[5] = Cytotoxicity against human UO31 cells
Outline: (§2)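 Cell line run as part of the 60-cell-line screening panel; growth inhibition was reported as a GI50 for each line.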

[6] = tested on: U-251; assay: Cytotoxicity against human U251 cells; outline: as §2
[7] = tested on: HT-29; assay: Cytotoxicity against human HT-29 cells; outline: as §1
[8] = tested on: NCI-H322M; assay: Cytotoxicity against human NCI-H322M cells; outline: as §1
[9] = tested on: T47D; assay: Cytotoxicity against human T47D cells; outline: as §2
[10] = tested on: SN12C; assay: Cytotoxicity against human SN12C cells; outline: as §1
[11] = Cytotoxicity against human OVCAR4 cells; outline: as §1
[12] = tested on: A549; assay: Cytotoxicity against human A549 cells; outline: as §1
[13] = tested on: SK-MEL-5; assay: Cytotoxicity against human SK-MEL-5 cells; outline: as §1
[14] = tested on: SF-295; assay: Cytotoxicity against human SF295 cells; outline: as §1
[15] = tested on: LOX IMVI; assay: Cytotoxicity against human LOXIMVI cells; outline: as §1
[16] = tested on: 786-0; assay: Cytotoxicity against human 786-0 cells; outline: as §1
[17] = tested on: K562; assay: Cytotoxicity against human K562 cells; outline: as §1
[18] = Cytotoxicity against human OVCAR3 cells; outline: as §1
[19] = Cytotoxicity against human UACC62 cells; outline: as §2
[20] = tested on: MDA-MB-468; assay: Cytotoxicity against human MDA-MB-468 cells; outline: as §1
[21] = tested on: COLO 205; assay: Cytotoxicity against human COLO205 cells; outline: as §1
[22] = tested on: MDA-MB-231; assay: Cytotoxicity against human MDA-MB-231 cells; outline: as §1
[23] = read-out: pLC50 (the source's name) (converted)

With `COc1cc(/C=C/c2cc(O)c3cc(CC=C(C)C)[nH]c3c2)cc2c1O[C@]1(C)CC[C@@H](O)C(C)(C)[C@H]1C2` the GI50 [1] was 3.72 µM, the CC50 [1, 23] was > 100 µM and the TGI ([1]; read-out: pTGI (converted)) was 50.1 µM. For the same molecule, the GI50 [2] was 6.31 µM, the CC50 [2, 23] was > 100 µM and the TGI ([2]; read-out: pTGI (converted)) was > 100 µM. The GI50 [3] was 57.5 µM, the CC50 [3, 23] was > 100 µM and the TGI ([3]; read-out: pTGI (converted)) was > 100 µM. The GI50 [4] was 1.02 µM, the LC50 [4] was > 100 µM and the TGI ([4]; read-out: pTGI (converted)) was > 100 µM. For the same molecule, the GI50 ([5]; UO-31) was 0.479 µM, the LC50 ([5]; UO-31) was > 100 µM and the TGI ([5]; UO-31, read-out: pTGI (converted)) was 5.89 µM. The GI50 [6] was 0.603 µM, the CC50 [6, 23] was > 100 µM and the TGI ([6]; read-out: pTGI (converted)) was > 100 µM. The GI50 [7] was 2.63 µM, the CC50 [7, 23] was 79.4 µM and the TGI ([7]; read-out: pTGI (converted)) was 18.6 µM. The GI50 [8] was 32.4 µM, the CC50 [8, 23] was > 100 µM and the TGI ([8]; read-out: pTGI (converted)) was > 100 µM. For the same molecule, the GI50 [9] was 29.5 µM, the CC50 [9, 23] was > 100 µM and the TGI ([9]; read-out: pTGI (converted)) was > 100 µM. The GI50 [10] was 58.9 µM, the LC50 [10] was > 100 µM and the TGI ([10]; read-out: pTGI (converted)) was > 100 µM. The GI50 ([11]; OVCAR-4) was 28.8 µM, the CC50 ([11]; OVCAR-4, read-out: pLC50 (the source's name) (converted)) was > 100 µM and the TGI ([11]; OVCAR-4, read-out: pTGI (converted)) was > 100 µM. The GI50 [12] was 6.31 µM, the CC50 [12, 23] was > 100 µM and the TGI ([12]; read-out: pTGI (converted)) was > 100 µM. For the same molecule, the GI50 [13] was 1.41 µM, the CC50 [13, 23] was 7.24 µM and the TGI ([13]; read-out: pTGI (converted)) was 3.16 µM. It also gave a GI50 ([14]; read-out: GI50) of 0.29 µM, a GI50 ([14]; read-out: pGI50 (converted)) of 0.288 µM and a CC50 [14, 23] of 51.3 µM. The TGI ([14]; read-out: pTGI (converted)) was 1.51 µM, the GI50 [15] was 2.82 µM and the CC50 [15, 23] was > 100 µM. The TGI ([15]; read-out: pTGI (converted)) was 75.9 µM, the GI50 [16] was 0.363 µM and the LC50 (concentration killing 50% of cells) [16] was > 100 µM. For the same molecule, the TGI ([16]; read-out: pTGI (converted)) was 11 µM, the GI50 [17] was 2.04 µM and the CC50 [17, 23] was > 100 µM. For the same molecule, the TGI ([17]; read-out: pTGI (converted)) was > 100 µM, the GI50 ([18]; OVCAR-3) was 43.7 µM and the CC50 ([18]; OVCAR-3, read-out: pLC50 (the source's name) (converted)) was > 100 µM. The TGI ([18]; OVCAR-3, read-out: pTGI (converted)) was > 100 µM, the GI50 ([19]; UACC-62) was 0.955 µM and the CC50 ([19]; UACC-62, read-out: pLC50 (the source's name) (converted)) was > 100 µM. The TGI ([19]; UACC-62, read-out: pTGI (converted)) was 7.59 µM, the GI50 [20] was 3.02 µM and the LC50 [20] was > 100 µM. For the same molecule, the TGI ([20]; read-out: pTGI (converted)) was 26.9 µM, the GI50 [21] was 2.75 µM and the CC50 [21, 23] was 22.4 µM. It also gave a TGI ([21]; read-out: pTGI (converted)) of 8.32 µM and a GI50 [22] of 2.69 µM.
